Bioassay records (PubChem)
PglD inh = blocks C. jejuni PglD acetyltransferase activity; inhibition, % at 12.5 µM; 360,000 tested, 0.098% active; purified PglD enzyme, DTNB colorimetric CoA detection; in the data active means inhibition above about 16%, passing the limit was not always enough; inconclusive means no clear call, values can overlap the other calls
DENV2 CPE = protects cells from dengue virus 2 cytopathic effect | DENV2-infected cells, cytopathic effect rescue, plate reader | CPE inhibition, % at 9.99 µM | 350,000 tested, 1.7% active | AID 651640; in the data active means CPE inhibition above about 20%, passing the limit was not always enough; inconclusive means no clear call, values can overlap the other calls; tested in BHK-21 cells;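 further: 0% = median of neutral control wells and 100% = median of positive control wells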
HIV Env fusion = HIV envelope-mediated fusion inhibition; inhibition, % at 12.3 µM; HeLa-JRFL Env/CEM21 cell fusion, luciferase; 360,000 tested, 1.1% active;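 active means mean replicate inhibition score of at least 50 and every replicate individually at or above 50; inconclusive means only one of the two criteria met; inactive means mean below 50 and not all replicates reaching 50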;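 further: 0% = plate neutral controls and 100% = maraviroc near 300 nM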
FN deposition inh = fibronectin deposition inhibition; AH1F fibroblasts, Alexa488-fibronectin deposition fluorescence, overnight; inhibition, % at 12.6 µM; AID 743247; 350,000 tested, 0.086% active;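 active means mean inhibition across replicates of 30% or more, regardless of how many single replicates reach that level; inconclusive means mean under 30% yet at least half of replicates reach 30%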;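 further: positive control wells lacked labelled fibronectin entirely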
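Assay system: AH1F fibroblast monolayer, labelled fibronectin deposition. Amount: 10000 cells per well. Also added: labelled fibronectin 24 nM. Compound: single-point pinned compound. Incubation: cell attachment 1 h, compound and FN exposure overnight. Detection: fluorescence after three HBSS washes, excitation 485 nm, emission 525 nm. Read-out: inhibition of fibronectin deposition signal.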
rRNA inh HTS = inhibits bacterial ribosomal RNA function over humanized ribosomes; GFP signal change (wild-type ribosome), % (concentration not given with the values); AID 720706; E. coli WT GFP vs humanized-ribosome RFP mutants, fluorescence, 24 h; hits give low values; DMSO median 0, no signal -100; 350,000 tested, 1.6% active;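 active means significant combined selectivity score with lowered wild-type GFP, culture density cut under 30%, mutant RFP and density less affected; inactive means any of these conditions unmet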
PGC1a acetyl inh = PGC1a acetylation modulation, inhibitor mode; 350,000 tested, 0.17% active; U2OS PGC1a acetylation, AlphaScreen anti-acetyl-lysine; with virally co-expressed GCN5 acetyltransferase; inhibition, % at 15.6 µM;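 active means every replicate shows inhibition of at least 40%; inconclusive means mean inhibition at least 40% but some replicate below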;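 further: 0% = neutral control wells and 100% = positive control wells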
Numbers without * were called inactive; u = inconclusive; x = no result shown; ! = a repeat was not active; [ ] = another dose, or the depositor's remark. An excerpt weighted towards active compounds, which were near 3.5% of everything screened.

SMILES	PglD inh	DENV2 CPE	HIV Env fusion	FN deposition inh	rRNA inh HTS	PGC1a acetyl inh
C[C@@H]1CN([C@@H](C)CO)C(=O)c2cc(NC(=O)CCC(F)(F)F)ccc2O[C@@H](C)CCCCO[C@H]1CN(C)C(=O)Nc1cccc2ccccc12	2	26*	15[16.7 µM]	4	1	-38
COCCNC(=O)CCC1CCN(C/C=C/c2ccccc2OC)CC1	4	29*	1	0	11	2
C[C@@H]1CN([C@H](C)CO)C(=O)c2ccccc2-c2ccccc2CO[C@H]1CN(C)C(=O)NC1CCCCC1	-1	-5	-2[16.7 µM]	-25	-1	-30
CCN(C[C@H]1N[C@@](CC)(C(=O)OC)[C@H]2C(=O)N(Cc3ccccc3)C(=O)[C@@H]12)C(=O)c1ccc(F)cc1	1	8	56*	23	-7	9
CCC(=O)N1CC2(CCN(C(=O)Nc3c(C)noc3C)CC2)c2c([nH]c3cc(OC)ccc23)[C@H]1CO	x	-9	x	-5	4	-4
COc1cccc(N2CCN(C(=O)CCSCc3ccccc3F)CC2)c1	x	x	-2	x	-35*	x
O=C(C[C@@H]1CC[C@@H]2[C@H](COC[C@@H](O)CN2S(=O)(=O)c2ccc(F)cc2)O1)NCc1ccc(Cl)c(Cl)c1	-4	29*	x	-6	-14	-3
Cc1cc(C(=O)COC(=O)Cc2n[nH]c(=O)c3ccccc23)c(C)n1-c1ccc2c(c1)OCO2	x	2	22	3	-25*	x
CCOC(=O)N1C=CC=C[C@@H]2[C@@H](N3C(=O)c4ccccc4C3=O)C(=O)N21	x	63*	-65	8	14	x
O=S(=O)(c1ccccc1F)N1CC[C@H]2[C@H](CO)Nc3ccc(-c4cccc(F)c4)cc3[C@H]21	4	29*	x	34*	-16	-9
COc1ccc(NC(=O)CN(c2cc(C)cc(C)c2)S(=O)(=O)c2c(C)n[nH]c2C)cc1	2	-2	5	-5	3	-5
Cc1ccccc1CC1(CO)CCCN(Cc2nc(-c3cccs3)oc2C)C1 (stereo not drawn)	x	5	8	7	-25*	x
CN(C)C(=O)c1ccc(-c2ccc([C@H]3[C@H](C#N)N(C(=O)C4CCC4)[C@H]3CO)cc2)cc1	3	-5	-8[16.7 µM]	-6	1	-2
C[C@H]1CN([C@@H](C)CO)C(=O)CCCn2nncc2CO[C@H]1CN(C)S(=O)(=O)c1ccccc1F	1	27*!	-16	8	16	-7
O=C(C1CC1)N1CC2(C1)[C@H](c1ccccc1)[C@@H](CO)N2Cc1nccs1	x	37*	x	7	1	10
CO[C@H](CN(C)C(=O)c1cnccn1)[C@H](C)CN([C@H](C)CO)S(=O)(=O)c1ccc(C)cc1	1	2	x	-10	2	3
COc1c(F)cc2[nH]c3c(c2c1F)CCNC3=O	2	1	65*	-7	-20	x
COc1ccc(NC(=O)COC(=O)c2c3c(nc4ccccc24)CCCC3)cc1	-5	x	-22	-6	x	-6
Fc1ccc(NC(=S)NCCc2ccccn2)cc1	x	-4	-23	4	x	x
CCC(=O)N1CC(=O)N2[C@H](CO)[C@H](c3ccc(C#CCC(C)C)cc3)[C@H]2C1	x	-11	x	-2	8	-3
Cc1cc(C)n(-c2nnc(Cl)c3ccccc23)n1	x	23*	-1	-2	20	-46
Cc1noc(C)c1NC(=O)Nc1ccc2c(c1)C(=O)N([C@@H](C)CO)C[C@H](C)[C@@H](CN(C)C)OCCCC[C@H](C)O2	-1	1	-6[16.7 µM]	x	4	1
Cc1cc(N2CCN(C(c3ccccc3)c3ccccc3)CC2)n2ncnc2n1	0	x	-32	x	x	-6
CCCN1C[C@H](C)[C@H](OC)CN(C)C(=O)c2ccc(NC(=O)c3cnccn3)cc2OC[C@@H]1C	-5	-1	x	2	-1	-9
COc1ccc(-c2ccc3n(c2=O)C[C@@H]2[C@@H](CO)[C@H](C(=O)N(C)C)[C@H]3N2Cc2cccnc2)cc1	3	7	x	x	1	x
SMILES	PglD inh	DENV2 CPE	HIV Env fusion	FN deposition inh	rRNA inh HTS	PGC1a acetyl inh
COc1ccc(S(=O)(=O)N(C)C[C@@H]2Oc3c(NC(=O)C4CC4)cccc3C(=O)N([C@@H](C)CO)C[C@@H]2C)cc1	3	u	-45[16.7 µM]	x	2	-6
C[C@H]1CN([C@@H](C)CO)S(=O)(=O)c2ccc(C#CC(C)(C)O)cc2O[C@@H]1CN(C)Cc1ccccc1	-4	20	-18[16.7 µM]	9	-16	0
Cc1cccc(S(=O)(=O)N2CCCCN3[C@@H](CO)[C@@H](c4ccc(-c5cccnc5)cc4)[C@@H]3C2)c1	-19	28*	x	x	-8	-18
C[C@H]1CCCCO[C@H](CN(C)C(=O)c2ccccc2)[C@@H](C)CN([C@@H](C)CO)C(=O)c2cc(NC(=O)NC3CCCCC3)ccc2O1	1	15	-63[16.7 µM]	-2	-3	-12
CS(=O)(=O)N1[C@@H]2c3ccc(-c4ccc(F)cc4)c(=O)n3C[C@H]1[C@H](CO)[C@H]2C(=O)N1CCOCC1	-1	115*	x	x	1	x
Cc1ccc(C(=O)N2CCN(c3ncccn3)CC2)cc1	1	10	-1	6	-2	80*
Cc1cc(N2CCN(c3nc4ccccc4s3)CC2)n2ncnc2n1	-1	x	87*	x	x	-19
CC(=O)c1ccc(OC2(C)CCN(Cc3ccc4ccccc4c3)C2)cc1 (stereo not drawn)	-1	117*	-5	-5	-3	-8
CCCCNC(=O)c1cc2c(C)cc(C)cc2[nH]1	x	57*	6	-5	-22*	x
CO[C@H]1CN(C)C(=O)c2cc(NC(=O)Nc3cccc(F)c3)ccc2OC[C@H](C)N(C)C[C@H]1C	2	29*	-27[16.7 µM]	-1	-4	2
C/C=C/c1cnc2c(c1)C(=O)N([C@H](C)CO)C[C@H](C)[C@@H](CN(C)S(=O)(=O)c1ccc(F)cc1)O2	-1	-4	34[16.7 µM]	x	-5	-4
C[C@H](CO)N1C[C@H](C)[C@H](CN(C)S(=O)(=O)c2cccs2)Oc2ccc(NC(=O)Cc3ccccc3)cc2C1=O	3	8	x	x	3	-9
COc1ccc2c3c([nH]c2c1)[C@H](CO)N(C(=O)CN1CCOCC1)CC31CN(Cc2ccccc2)C1	x	52*	x	13	6	5
O=C(Nc1ccccc1)/C(=C\c1ccccc1)NC(=O)c1ccco1	3	6	6	7	17	-9
COc1ccc(C(=O)Nc2cc(C(=O)O)cc(C(=O)O)c2)cc1Cl	x	14	17	-11	11	-15
O=C(Nc1ccccc1)N1CCCCN2[C@H](C1)[C@H](c1ccc(-c3ccncc3)cc1)[C@@H]2CO	0	-8	x	x	-2	2
Cc1ccc(S(=O)(=O)N2CC3(O)CN(C(=O)OC(C)C)N(C(=O)OC(C)C)CC3(OC(=O)NCC3CCCCC3)C2)cc1 (stereo not drawn)	-1	8	73*	-5	-7	19
CC1CCCC=CC2CC(OC(=O)CN(C)C)CC2C(O)C=CC(=O)O1 (stereo not drawn)	x	-30	62*	15	0	67*
C[C@@H]1CN([C@H](C)CO)C(=O)c2cccc(NS(=O)(=O)c3cn(C)cn3)c2O[C@H]1CN(C)C(=O)Nc1ccc2c(c1)OCO2	4	72*	x	x	3	10
